Measured values pooled from the literature.
Protocols differ between the studies behind these lines.
Target: Mitogen-activated protein kinase kinase kinase 9 (MAP3K9, Homo sapiens, UniProt P80192)

| Structure (SMILES) | assay | setting | remaining binding |
| --- | --- | --- | --- |
| CO[C@@H](C)c1c(Nc2ccc([C@@H](N(C)C(=O)C3CCS(=O)(=O)CC3)C(F)(F)F)cc2)cnc2cc(Cl)nn12 | cell-free assay, competition with immobilised ligand | 1 µM | 81% |
| C[C@@H](c1ccc(-n2cnc3c(N)ncnc32)cc1)N1CCc2nn(C)c(Cc3ccccc3)c2C1=O | binding, competition with immobilised ligand | 0.1 µM | 95% |
| C[C@@]1(Cc2ccc(C#N)cc2)C(=O)N(c2cc(Cl)cc(Cl)c2)c2ncc(C(=O)NC3(c4nc(C5CCC5)no4)CC3)n21 | cell-free assay, competition with immobilised ligand | 1 µM | 100% |
| CN(C)c1nccc(-c2cnn3ncccc23)n1 | binding | 1 µM | 100% |
| O=C(c1ccc(Nc2ncc(Cl)c(-c3ccc(Cl)s3)n2)cc1)N1CCC(N2CCCC2)CC1 | binding, competition with immobilised ligand | 1 µM | 8.9% |
| FC(F)(F)Oc1cccc(-c2cnc3ccc(-c4ccncc4)nn23)c1 | cell-free assay, competition with immobilised ligand | 5 µM | 77% |
| O=C(NCCCN1CCOCC1)c1ccc(Nc2ncc(Cl)c(-c3ccc(Cl)s3)n2)cc1 | binding, competition with immobilised ligand | 1 µM | 11% |
| Nc1c(C(=O)NCc2ccc(C(=O)NCCCC3CCCCC3)cc2)cnn1-c1ccccc1 | cell-free assay, competition with immobilised ligand | 0.1 µM | 96% |
| Nc1ncc2c(n1)-c1c([nH]c3ccc(C#CC4CC4)cc13)CCCC2 | binding, competition with immobilised ligand | 1 µM | 100% |
| c1cnn2ncc(-c3ccnc(N4CCC45COC5)n3)c2c1 | binding | 1 µM | 85% |
| COc1ncc2cc3ccccc3nc2c1C#N | cell-free assay, competition with immobilised ligand | 5 µM | 97% |
| F[C@@H]1CCN(c2nccc(-c3cnn4ncccc34)n2)C1 | binding | 1 µM | 78% |
| CN([C@@H]1CCc2c(CC(=O)O)c3ccccc3n2C1)S(=O)(=O)c1ccc(F)cc1 | cell-free assay, competition with immobilised ligand | 1 µM | 100% |
| O=C(c1ccc(Nc2nccc(-c3cc4ccccc4s3)n2)cc1)N1CCC(N2CCCC2)CC1 | binding, competition with immobilised ligand | 1 µM | 27% |
| COc1cnc(Nc2cccc(S(N)(=O)=O)c2)nc1N1CCN(c2ccccc2)CC1 | binding, competition with immobilised ligand | 1 µM | 73% |
| CN(C)c1ncnc(-c2ccc3nc(Nc4cc(CN5CCN(C(=O)CC(F)(F)F)CC5)ccn4)[nH]c3c2)c1Cl | cell-free assay, competition with immobilised ligand | 1 µM | 90% |
| C[C@H]1CCN(c2nccc(-c3cnn4ncccc34)n2)C1 | binding | 1 µM | 100% |
| Cc1nccc(COC(=O)N2C[C@@H]3[C@@H](CNC(=O)c4ccc5[nH]nnc5c4)[C@@H]3C2)n1 | cell-free assay, competition with immobilised ligand | 1 µM | 89% |
| CN(CCCC(F)(F)F)c1nccc(-c2cnn3ncccc23)n1 | binding | 1 µM | 88% |
| COc1cnc(Nc2cccc(S(N)(=O)=O)c2)nc1N1CCN(c2ccccc2)C(=O)C1 | binding, competition with immobilised ligand | 1 µM | 98% |
| CN(C)c1nccc(-c2cnc3ncccn23)n1 | binding | 1 µM | 65% |
| O=C(NS(=O)(=O)c1ccc(NCC2CCOCC2)c([N+](=O)[O-])c1)c1ccc(N2CCN(Cc3ccc(C(F)(F)F)cc3-c3ccc(Cl)cc3)CC2)cc1Oc1cnc2[nH]ccc2c1 | cell-free assay, competition with immobilised ligand | 1 µM | 100% |
| C[C@@H]1CN(c2ccc3ncc(-c4ccc5[nH]nc(C6CC6)c5c4)n3n2)C[C@H](C)O1 | binding, competition with immobilised ligand | 50 nM | 96% |
| CCCCN(CCCC)C(=O)CN1C[C@@H](c2cc(OC)c3c(c2)OCO3)[C@H](C(=O)O)[C@H]1CC(C)(C)CCC | cell-free assay, competition with immobilised ligand | 1 µM | 98.8% |
| O=C(Nc1c[nH]nc1C(=O)NC1CCNCC1)c1cc(F)cc(F)c1 | binding, competition with immobilised ligand | 1 µM | 100% |
